Here are results for five compounds from ChEMBL document CHEMBL1649423, “Inhibition of lymphoid tyrosine phosphatase by benzofuran salicylic acids” (J Med Chem, 2011).

In experiment [1] the target is T1, Tyrosine-protein phosphatase non-receptor type 7 (Homo sapiens, UniProt P35236).
T1 sequence (P35236 whole entry): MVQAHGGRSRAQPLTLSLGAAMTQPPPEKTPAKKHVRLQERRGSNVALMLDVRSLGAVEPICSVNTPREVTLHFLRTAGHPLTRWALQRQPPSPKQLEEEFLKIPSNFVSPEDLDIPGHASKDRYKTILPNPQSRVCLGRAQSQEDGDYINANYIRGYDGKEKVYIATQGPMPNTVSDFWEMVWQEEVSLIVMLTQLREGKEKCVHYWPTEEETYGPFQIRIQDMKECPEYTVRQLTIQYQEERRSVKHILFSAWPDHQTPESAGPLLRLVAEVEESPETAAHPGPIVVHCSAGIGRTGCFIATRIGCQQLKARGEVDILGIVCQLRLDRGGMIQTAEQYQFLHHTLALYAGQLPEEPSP
The experiment is described as follows: Inhibition of HePTP. The method, boiled down:
(§1)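 Fluorometric DiFMUP hydrolysis at 30 C in 50 mM Bis-Tris pH 6.0 (ionic strength 50 mM with NaCl), 1 mM DTT, 5% DMSO, 1% PEG8000. DiFMUP fixed at each PTP's Km. Initial rates read at ex 360/em 460 nm across several compound concentrations. No-enzyme control used to correct for nonenzymatic hydrolysis. HePTP was recombinant in-house; PTP1B, Shp1, CD45 and LAR were commercial recombinant enzymes.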

The target of experiment [2] is Receptor-type tyrosine-protein phosphatase F (Homo sapiens, UniProt P10586). In words: Inhibition of LAR. The method, boiled down:
as §1

For experiment [3], the target named is T2, Tyrosine-protein phosphatase non-receptor type 1 (Homo sapiens, UniProt P18031).
T2 sequence (P18031 whole entry): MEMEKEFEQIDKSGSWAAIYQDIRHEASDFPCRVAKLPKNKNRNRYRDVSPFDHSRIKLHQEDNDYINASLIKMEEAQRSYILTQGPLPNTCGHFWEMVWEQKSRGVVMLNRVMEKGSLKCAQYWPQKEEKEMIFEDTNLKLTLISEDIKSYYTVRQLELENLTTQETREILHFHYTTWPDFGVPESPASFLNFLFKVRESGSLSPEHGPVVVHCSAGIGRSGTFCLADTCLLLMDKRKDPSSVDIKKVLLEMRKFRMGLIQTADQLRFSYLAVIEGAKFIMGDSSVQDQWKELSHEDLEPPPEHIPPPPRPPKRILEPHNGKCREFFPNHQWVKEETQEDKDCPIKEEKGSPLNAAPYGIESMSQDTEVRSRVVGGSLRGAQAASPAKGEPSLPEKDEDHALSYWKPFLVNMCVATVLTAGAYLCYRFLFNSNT
In words: Inhibition of PTP1B. The method, boiled down: as §1

Experiment [4] addresses T3, Receptor-type tyrosine-protein phosphatase C (Homo sapiens, UniProt P08575).
T3 sequence (P08575 whole entry): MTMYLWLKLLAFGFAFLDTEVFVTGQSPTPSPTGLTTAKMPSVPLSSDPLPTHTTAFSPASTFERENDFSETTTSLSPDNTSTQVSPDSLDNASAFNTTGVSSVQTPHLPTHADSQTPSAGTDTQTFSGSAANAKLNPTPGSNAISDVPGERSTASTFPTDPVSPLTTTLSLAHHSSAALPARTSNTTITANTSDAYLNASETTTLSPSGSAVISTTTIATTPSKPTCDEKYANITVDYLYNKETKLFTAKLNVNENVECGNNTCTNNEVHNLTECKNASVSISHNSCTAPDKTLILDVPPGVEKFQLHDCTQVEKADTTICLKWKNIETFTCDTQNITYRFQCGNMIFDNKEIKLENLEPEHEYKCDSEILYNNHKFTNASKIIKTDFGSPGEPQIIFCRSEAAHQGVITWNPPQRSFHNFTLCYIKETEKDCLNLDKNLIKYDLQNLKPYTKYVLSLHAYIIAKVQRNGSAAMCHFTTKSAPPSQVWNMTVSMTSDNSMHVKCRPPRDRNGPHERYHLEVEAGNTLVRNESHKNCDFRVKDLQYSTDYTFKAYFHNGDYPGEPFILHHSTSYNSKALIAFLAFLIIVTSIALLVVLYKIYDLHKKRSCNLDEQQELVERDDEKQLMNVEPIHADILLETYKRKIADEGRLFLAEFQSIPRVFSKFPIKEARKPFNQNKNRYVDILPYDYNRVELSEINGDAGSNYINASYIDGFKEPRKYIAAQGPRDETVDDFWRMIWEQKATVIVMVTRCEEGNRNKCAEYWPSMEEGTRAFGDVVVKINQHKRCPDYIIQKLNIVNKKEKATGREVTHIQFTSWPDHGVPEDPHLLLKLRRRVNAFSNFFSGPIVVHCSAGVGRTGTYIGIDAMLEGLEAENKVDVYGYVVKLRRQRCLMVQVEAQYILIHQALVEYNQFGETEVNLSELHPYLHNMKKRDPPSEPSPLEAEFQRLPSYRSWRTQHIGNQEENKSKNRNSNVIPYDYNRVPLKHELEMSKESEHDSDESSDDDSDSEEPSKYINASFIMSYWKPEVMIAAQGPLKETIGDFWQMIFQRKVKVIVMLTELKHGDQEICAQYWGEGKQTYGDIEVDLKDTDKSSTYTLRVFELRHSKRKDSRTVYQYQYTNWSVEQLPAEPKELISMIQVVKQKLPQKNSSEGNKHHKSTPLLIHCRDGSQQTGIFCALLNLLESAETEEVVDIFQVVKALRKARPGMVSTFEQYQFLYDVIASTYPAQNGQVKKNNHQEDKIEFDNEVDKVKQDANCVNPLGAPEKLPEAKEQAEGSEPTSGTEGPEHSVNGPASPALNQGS
The experiment is described as follows: Inhibition of CD45. The method, boiled down:
as §1

pIC50: −log10 of the molar value.

Broadly, the pIC50 is the IC50 on a negative log10 scale, so that one unit is a factor of ten. Lower therefore signals a large IC50.

Receptor-type tyrosine-protein phosphatase F, sequence (P10586 whole entry): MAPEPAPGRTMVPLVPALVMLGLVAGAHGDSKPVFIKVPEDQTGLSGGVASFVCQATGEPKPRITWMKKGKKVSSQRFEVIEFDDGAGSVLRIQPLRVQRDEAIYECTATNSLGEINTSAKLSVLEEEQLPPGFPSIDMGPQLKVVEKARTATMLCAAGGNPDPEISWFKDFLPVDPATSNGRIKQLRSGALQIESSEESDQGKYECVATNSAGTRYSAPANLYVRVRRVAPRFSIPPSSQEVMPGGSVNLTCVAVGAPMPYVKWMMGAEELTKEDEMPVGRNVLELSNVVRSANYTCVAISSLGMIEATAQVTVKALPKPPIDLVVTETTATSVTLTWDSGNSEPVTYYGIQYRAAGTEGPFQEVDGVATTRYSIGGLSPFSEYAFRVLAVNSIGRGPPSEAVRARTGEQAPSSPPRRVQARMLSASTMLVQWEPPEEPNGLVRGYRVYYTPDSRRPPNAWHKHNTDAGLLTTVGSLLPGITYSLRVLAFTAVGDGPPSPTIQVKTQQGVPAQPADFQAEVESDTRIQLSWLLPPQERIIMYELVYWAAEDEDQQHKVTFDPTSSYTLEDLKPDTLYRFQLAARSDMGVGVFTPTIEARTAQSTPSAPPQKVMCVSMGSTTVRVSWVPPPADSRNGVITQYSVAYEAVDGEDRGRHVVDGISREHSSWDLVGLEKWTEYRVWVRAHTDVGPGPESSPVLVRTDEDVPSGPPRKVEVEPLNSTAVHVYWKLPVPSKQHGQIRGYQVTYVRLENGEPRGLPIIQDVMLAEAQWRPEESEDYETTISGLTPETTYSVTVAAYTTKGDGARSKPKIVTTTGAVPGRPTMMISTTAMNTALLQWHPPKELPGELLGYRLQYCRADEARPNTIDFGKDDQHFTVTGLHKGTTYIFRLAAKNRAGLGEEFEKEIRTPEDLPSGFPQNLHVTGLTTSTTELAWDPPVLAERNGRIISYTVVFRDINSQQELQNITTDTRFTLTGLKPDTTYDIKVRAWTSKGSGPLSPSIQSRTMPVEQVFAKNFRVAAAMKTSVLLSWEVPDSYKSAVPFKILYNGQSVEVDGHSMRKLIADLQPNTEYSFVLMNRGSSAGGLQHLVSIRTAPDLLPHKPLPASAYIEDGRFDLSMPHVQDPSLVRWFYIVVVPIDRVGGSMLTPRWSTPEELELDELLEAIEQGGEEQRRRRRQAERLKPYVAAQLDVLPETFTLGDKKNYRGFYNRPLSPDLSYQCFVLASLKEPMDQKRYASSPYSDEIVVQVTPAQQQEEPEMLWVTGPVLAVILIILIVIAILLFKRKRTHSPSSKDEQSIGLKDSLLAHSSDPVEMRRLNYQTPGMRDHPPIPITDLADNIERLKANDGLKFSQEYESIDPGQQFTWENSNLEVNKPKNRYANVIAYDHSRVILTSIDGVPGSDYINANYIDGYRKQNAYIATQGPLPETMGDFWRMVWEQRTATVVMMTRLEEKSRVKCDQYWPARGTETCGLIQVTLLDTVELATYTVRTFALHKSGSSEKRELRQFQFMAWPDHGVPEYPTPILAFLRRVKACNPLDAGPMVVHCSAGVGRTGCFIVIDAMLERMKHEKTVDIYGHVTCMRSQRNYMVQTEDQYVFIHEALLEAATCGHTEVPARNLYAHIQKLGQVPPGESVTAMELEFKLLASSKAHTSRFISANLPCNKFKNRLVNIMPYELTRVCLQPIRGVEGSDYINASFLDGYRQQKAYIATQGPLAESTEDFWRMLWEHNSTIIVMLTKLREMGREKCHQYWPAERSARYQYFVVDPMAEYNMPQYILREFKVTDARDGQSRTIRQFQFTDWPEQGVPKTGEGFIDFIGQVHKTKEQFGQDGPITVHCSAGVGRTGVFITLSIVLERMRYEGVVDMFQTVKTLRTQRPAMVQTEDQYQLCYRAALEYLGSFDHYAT

Turning to `COc1ccc(-c2oc3cc(O)c(C(=O)O)cc3c2-c2cn(CCCC(=O)Nc3cccc4ccccc34)nn2)cc1`, the pIC50 in experiment [1] is 5.43; in experiment [2], 4.59; in experiment [3], 6.72; in experiment [4], 6.39.

Turning to `Cc1ccc(-c2oc3cc(O)c(C(=O)O)cc3c2-c2cn(CCCC(=O)Nc3ccc(Cl)c4ccccc34)nn2)cc1`, the pIC50 is 5.43 in experiment [1], 4.63 in experiment [2], 6.69 in experiment [3] and 5.98 in experiment [4].

As for `Cc1ccc(-c2oc3cc(O)c(C(=O)O)cc3c2-c2cn(CCCC(=O)Nc3cccc4ccccc34)nn2)cc1`, the pIC50 in experiment [1] is 5.39; in experiment [2] it was 4.44; in experiment [3], 6.67; in experiment [4] it was 6.17.

Consider `COc1ccc2nc(NC(=O)CCCn3cc(-c4c(-c5cccc(C)c5)oc5cc(O)c(C(=O)O)cc45)nn3)sc2c1`, for which the pIC50 in experiment [1] is 5.20; in experiment [2], 4.40; in experiment [3], 6.66; in experiment [4], 6.06.

Regarding `COC(=O)c1cc2c(-c3cn(CCCC(=O)Nc4ccc(Cl)c5ccccc45)nn3)c(-c3ccccc3)oc2cc1O`, the pIC50 in experiment [1] was 4.49; in experiment [2] it was 4.35; in experiment [3] it was 4.94; in experiment [4], 4.79.
